Laboratory results taken from ChEMBL document CHEMBL3352188, “Synthesis, antimicrobial and molecular docking studies of enantiomerically pure N-alkylated β-amino alcohols from phenylpropanolamines” (2014).

Assays:
Pseudomonas aeruginosa [1] = assay: Antimicrobial activity against Pseudomonas aeruginosa MTCC 741 at 1 mg/disc after 24 hrs by disc diffusion assay; format: functional
In short: (§1)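 Disc diffusion on Mueller Hinton agar. Inoculum was grown in MHB for 24 h at 37 °C, swabbed onto the plates and dried for 10 min. Discs with 1 mg compound were left 30 min at room temperature for diffusion, then incubated at 37 °C for 24 h. Inhibition zone was read in mm; run twice. Solvent was the negative control, streptomycin the positive control.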

Candida albicans [2] = assay: Antimicrobial activity against Candida albicans MTCC 227 at 1 mg/disc after 24 hrs by disc diffusion assay; format: functional
Malassezia pachydermatis [3] = assay: Antimicrobial activity against Malassezia pachydermatis at 1 mg/disc after 24 hrs by disc diffusion assay; format: functional
Bacillus subtilis [4] = assay: Antimicrobial activity against Bacillus subtilis MTCC 441 after 24 hrs by two fold dilution method; format: functional; conditions: MTCC 441, 24 h
In short: (§2)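 Broth two-fold serial dilution in 96-well plates from 1000 to 7.81 µg/mL, compound in DMSO (2%). Inoculum was grown in MHB for 24 h at 37 °C; plates were incubated 24 h at 37 °C. 5 µL of broth was spotted onto MHA; MIC was the lowest concentration with no visible growth on agar. Streptomycin was the positive control.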

Micrococcus luteus [5] = assay: Antimicrobial activity against Micrococcus luteus MTCC 106 after 24 hrs by two fold dilution method; format: functional; conditions: MTCC 106, 24 h; in short: as §2
Klebsiella aerogenes [6] = assay: Antimicrobial activity against Enterobacter aerogenes MTCC 111 after 24 hrs by two fold dilution method; format: functional; conditions: MTCC 111, 24 h; in short: as §2
Staphylococcus aureus [7] = assay: Antimicrobial activity against Staphylococcus aureus MTCC 96 after 24 hrs by two fold dilution method; format: functional; conditions: MTCC 96, 24 h; in short: as §2
Salmonella typhimurium [8] = assay: Antimicrobial activity against Salmonella typhimurium MTCC 1251 after 24 hrs by two fold dilution method; format: functional, Salmonella enterica subsp. enterica serovar Typhimurium; conditions: Salmonella enterica, MTCC 1251, 24 h; in short: as §2
Klebsiella pneumoniae [9] = assay: Antimicrobial activity against Klebsiella pneumoniae MTCC 109 after 24 hrs by two fold dilution method; format: functional; conditions: MTCC 109, 24 h; in short: as §2
Proteus vulgaris [10] = assay: Antimicrobial activity against Proteus vulgaris MTCC 1771 after 24 hrs by two fold dilution method; format: functional; conditions: MTCC 1771, 24 h; in short: as §2
Staphylococcus aureus [11] = assay: Antimicrobial activity against methicillin-resistant Staphylococcus aureus MTCC 96 after 24 hrs by two fold dilution method; format: functional; conditions: MTCC 96, 24 h; in short: as §2
[12] = tested on: Salmonella enterica subsp. enterica serovar Paratyphi B; assay: Antimicrobial activity against Salmonella paratyphi B after 24 hrs by two fold dilution method; format: functional; in short: as §2
Shigella flexneri [13] = assay: Antimicrobial activity against Shigella flexneri MTCC 1457 after 24 hrs by two fold dilution method; format: functional; conditions: MTCC 1457, 24 h; in short: as §2
Pseudomonas aeruginosa [14] = assay: Antimicrobial activity against Pseudomonas aeruginosa MTCC 741 after 24 hrs by two fold dilution method; format: functional; conditions: MTCC 741, 24 h; in short: as §2
Candida albicans [15] = assay: Antimicrobial activity against Candida albicans MTCC 227 after 48 to 72 hrs by two fold dilution method; format: functional
In short: (§3)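 Yeast was grown in Sabouraud dextrose broth at 28 °C for 48 h and tested per CLSI reference methods. Two-fold serial dilutions from 1000 to 7.81 µg/mL, compound in DMSO (2%), in 96-well plates, incubated 48–72 h at 28 °C. MIC was the lowest concentration with no visible fungal growth. Ketoconazole was the positive control.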

Malassezia pachydermatis [16] = assay: Antimicrobial activity against Malassezia pachydermatis after 48 to 72 hrs by two fold dilution method; format: functional; in short: as §3
Bacillus subtilis [17] = assay: Bactericidal activity against Bacillus subtilis MTCC 441 after 24 hrs by two fold dilution method; format: functional; conditions: MTCC 441, 24 h
In short: (§4)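 Tubes held 5 mL MHB with two-fold dilutions from 1000 to 7.81 µg/mL and were inoculated with 5 × 10^5 to 1 × 10^6 cells in 0.1 mL MHB, incubated without shaking. Turbidity was checked at 20 h, tubes vortexed and re-incubated 4 h.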

Micrococcus luteus [18] = assay: Bactericidal activity against Micrococcus luteus MTCC 106 after 24 hrs by two fold dilution method; format: functional; conditions: MTCC 106, 24 h; in short: as §4
Klebsiella aerogenes [19] = assay: Bactericidal activity against Enterobacter aerogenes MTCC 111 after 24 hrs by two fold dilution method; format: functional; conditions: MTCC 111, 24 h; in short: as §4
Staphylococcus aureus [20] = assay: Bactericidal activity against Staphylococcus aureus MTCC 96 after 24 hrs by two fold dilution method; format: functional; conditions: MTCC 96, 24 h; in short: as §4
Salmonella typhimurium [21] = assay: Bactericidal activity against Salmonella typhimurium MTCC 1251 after 24 hrs by two fold dilution method; format: functional, Salmonella enterica subsp. enterica serovar Typhimurium; conditions: Salmonella enterica, MTCC 1251, 24 h; in short: as §4
Klebsiella pneumoniae [22] = assay: Bactericidal activity against Klebsiella pneumoniae MTCC 109 after 24 hrs by two fold dilution method; format: functional; conditions: MTCC 109, 24 h; in short: as §4
Proteus vulgaris [23] = assay: Bactericidal activity against Proteus vulgaris MTCC 1771 after 24 hrs by two fold dilution method; format: functional; conditions: MTCC 1771, 24 h; in short: as §4
Staphylococcus aureus [24] = assay: Bactericidal activity against methicillin-resistant Staphylococcus aureus MTCC 96 after 24 hrs by two fold dilution method; format: functional; conditions: MTCC 96, 24 h; in short: as §4
[25] = tested on: Salmonella enterica subsp. enterica serovar Paratyphi B; assay: Bactericidal activity against Salmonella paratyphi B after 24 hrs by two fold dilution method; format: functional; in short: as §4
Shigella flexneri [26] = assay: Bactericidal activity against Shigella flexneri MTCC 1457 after 24 hrs by two fold dilution method; format: functional; conditions: MTCC 1457, 24 h; in short: as §4
Pseudomonas aeruginosa [27] = assay: Bactericidal activity against Pseudomonas aeruginosa MTCC 741 after 24 hrs by two fold dilution method; format: functional; conditions: MTCC 741, 24 h; in short: as §4
Candida albicans [28] = assay: Fungicidal activity against Candida albicans MTCC 227 after 48 to 72 hrs by two fold dilution method; format: functional
Malassezia pachydermatis [29] = assay: Fungicidal activity against Malassezia pachydermatis after 48 to 72 hrs by two fold dilution method; format: functional
Bacillus subtilis [30] = assay: Antimicrobial activity against Bacillus subtilis MTCC 441 at 1 mg/disc after 24 hrs by disc diffusion assay; format: functional; in short: as §1
Micrococcus luteus [31] = assay: Antimicrobial activity against Micrococcus luteus MTCC 106 at 1 mg/disc after 24 hrs by disc diffusion assay; format: functional; in short: as §1
Klebsiella aerogenes [32] = assay: Antimicrobial activity against Enterobacter aerogenes MTCC 111 at 1 mg/disc after 24 hrs by disc diffusion assay; format: functional; in short: as §1
Staphylococcus aureus [33] = assay: Antimicrobial activity against Staphylococcus aureus MTCC 96 at 1 mg/disc after 24 hrs by disc diffusion assay; format: functional; in short: as §1
Salmonella typhimurium [34] = assay: Antimicrobial activity against Salmonella typhimurium MTCC 1251 at 1 mg/disc after 24 hrs by disc diffusion assay; format: functional, Salmonella enterica subsp. enterica serovar Typhimurium; in short: as §1
Klebsiella pneumoniae [35] = assay: Antimicrobial activity against Klebsiella pneumoniae MTCC 109 at 1 mg/disc after 24 hrs by disc diffusion assay; format: functional; in short: as §1
Proteus vulgaris [36] = assay: Antimicrobial activity against Proteus vulgaris MTCC 1771 at 1 mg/disc after 24 hrs by disc diffusion assay; format: functional; in short: as §1
Staphylococcus aureus [37] = assay: Antimicrobial activity against […] Staphylococcus aureus MTCC 96 at 1 mg/disc after 24 hrs by disc diffusion assay; format: functional; in short: as §1
[38] = tested on: Salmonella enterica subsp. enterica serovar Paratyphi B; assay: Antimicrobial activity against Salmonella paratyphi B at 1 mg/disc after 24 hrs by disc diffusion assay; format: functional; in short: as §1
Shigella flexneri [39] = assay: Antimicrobial activity against Shigella flexneri MTCC 1457 at 1 mg/disc after 24 hrs by disc diffusion assay; format: functional; in short: as §1

COc1ccc([C@@H](C)N[C@@H](C)[C@H](O)c2ccccc2)cc1.Cl
125 mg/L: MIC (Bacillus subtilis [4]) | MIC (Micrococcus luteus [5]) | MIC (Klebsiella aerogenes [6]) | MIC (Staphylococcus aureus [7]) | MIC (Staphylococcus aureus [11]) | MIC [12] | MIC (Pseudomonas aeruginosa [14]) | MBC (Klebsiella aerogenes [19]) | MBC (Klebsiella pneumoniae [22]) | MBC [25]
16 mm: inhibition zone (IZ) [38]
62.5 mg/L: MIC (Klebsiella pneumoniae [9]) | MIC (Proteus vulgaris [10]) | MIC (Candida albicans [15]) | MIC (Malassezia pachydermatis [16]) | MBC (Proteus vulgaris [23]) | MFC (Candida albicans [28]) | MFC (Malassezia pachydermatis [29])
250 mg/L: MIC (Salmonella typhimurium [8]) | MBC (Bacillus subtilis [17]) | MBC (Micrococcus luteus [18]) | MBC (Staphylococcus aureus [20]) | MBC (Staphylococcus aureus [24]) | MBC (Pseudomonas aeruginosa [27])
500 mg/L: MBC (Salmonella typhimurium [21])
14 mm: inhibition zone (IZ) (Bacillus subtilis [30]) | inhibition zone (IZ) (Klebsiella aerogenes [32])
15 mm: inhibition zone (IZ) (Pseudomonas aeruginosa [1]) | inhibition zone (IZ) (Micrococcus luteus [31]) | inhibition zone (IZ) (Staphylococcus aureus [33]) | inhibition zone (IZ) (Staphylococcus aureus [37])
31.2 mg/L: MIC (Shigella flexneri [13]) | MBC (Shigella flexneri [26])
13 mm: inhibition zone (IZ) (Salmonella typhimurium [34])
18 mm: inhibition zone (IZ) (Malassezia pachydermatis [3]) | inhibition zone (IZ) (Klebsiella pneumoniae [35]) | inhibition zone (IZ) (Shigella flexneri [39])
17 mm: inhibition zone (IZ) (Candida albicans [2]) | inhibition zone (IZ) (Proteus vulgaris [36])

CC[C@@H](N[C@@H](C)[C@H](O)c1ccccc1)c1ccccc1.Cl
125 mg/L: MBC [25]
31.2 mg/L: MIC (Bacillus subtilis [4]) | MIC (Micrococcus luteus [5]) | MIC (Klebsiella aerogenes [6]) | MIC (Staphylococcus aureus [7]) | MIC (Salmonella typhimurium [8]) | MIC (Proteus vulgaris [10]) | MIC (Staphylococcus aureus [11]) | MIC (Candida albicans [15]) | MIC (Malassezia pachydermatis [16]) | MBC (Bacillus subtilis [17]) | MBC (Staphylococcus aureus [20]) | MBC (Salmonella typhimurium [21]) | MBC (Proteus vulgaris [23]) | MBC (Staphylococcus aureus [24]) | MBC (Shigella flexneri [26]) | MFC (Candida albicans [28]) | MFC (Malassezia pachydermatis [29])
22 mm: inhibition zone (IZ) (Candida albicans [2]) | inhibition zone (IZ) (Staphylococcus aureus [33])
62.5 mg/L: MIC [12] | MIC (Pseudomonas aeruginosa [14]) | MBC (Micrococcus luteus [18]) | MBC (Klebsiella aerogenes [19]) | MBC (Pseudomonas aeruginosa [27])
24 mm: inhibition zone (IZ) (Malassezia pachydermatis [3])
19 mm: inhibition zone (IZ) [38]
21 mm: inhibition zone (IZ) (Micrococcus luteus [31]) | inhibition zone (IZ) (Klebsiella aerogenes [32]) | inhibition zone (IZ) (Proteus vulgaris [36]) | inhibition zone (IZ) (Shigella flexneri [39])
18 mm: inhibition zone (IZ) (Pseudomonas aeruginosa [1])
20 mm: inhibition zone (IZ) (Bacillus subtilis [30]) | inhibition zone (IZ) (Salmonella typhimurium [34]) | inhibition zone (IZ) (Staphylococcus aureus [37])
15.6 mg/L: MIC (Klebsiella pneumoniae [9]) | MIC (Shigella flexneri [13]) | MBC (Klebsiella pneumoniae [22])
23 mm: inhibition zone (IZ) (Klebsiella pneumoniae [35])

C[C@H](N[C@H](C)c1ccccc1)[C@H](O)c1ccccc1.Cl
500 mg/L: MBC (Salmonella typhimurium [21]) | MBC (Klebsiella pneumoniae [22]) | MBC (Proteus vulgaris [23]) | MBC (Staphylococcus aureus [24]) | MBC (Shigella flexneri [26])
62.5 mg/L: MIC (Staphylococcus aureus [7]) | MIC (Pseudomonas aeruginosa [14]) | MBC (Staphylococcus aureus [20])
125 mg/L: MIC (Bacillus subtilis [4]) | MIC (Micrococcus luteus [5]) | MIC (Klebsiella aerogenes [6]) | MIC [12] | MIC (Candida albicans [15]) | MIC (Malassezia pachydermatis [16]) | MBC (Bacillus subtilis [17]) | MBC (Pseudomonas aeruginosa [27]) | MFC (Candida albicans [28]) | MFC (Malassezia pachydermatis [29])
15 mm: inhibition zone (IZ) (Malassezia pachydermatis [3])
250 mg/L: MIC (Salmonella typhimurium [8]) | MIC (Klebsiella pneumoniae [9]) | MIC (Proteus vulgaris [10]) | MIC (Staphylococcus aureus [11]) | MIC (Shigella flexneri [13]) | MBC (Micrococcus luteus [18]) | MBC (Klebsiella aerogenes [19]) | MBC [25]
13 mm: inhibition zone (IZ) (Klebsiella aerogenes [32]) | inhibition zone (IZ) (Klebsiella pneumoniae [35])
12 mm: inhibition zone (IZ) (Proteus vulgaris [36])
16 mm: inhibition zone (IZ) (Pseudomonas aeruginosa [1]) | inhibition zone (IZ) (Staphylococcus aureus [33]) | inhibition zone (IZ) (Shigella flexneri [39])
11 mm: inhibition zone (IZ) (Salmonella typhimurium [34]) | inhibition zone (IZ) (Staphylococcus aureus [37])
14 mm: inhibition zone (IZ) (Candida albicans [2]) | inhibition zone (IZ) (Bacillus subtilis [30]) | inhibition zone (IZ) (Micrococcus luteus [31]) | inhibition zone (IZ) [38]
